VIM-2 inhibitor = blocks Pseudomonas aeruginosa VIM-2 metallo-beta-lactamase; purified VIM-2, nitrocefin hydrolysis, epi-absorbance fluorescence; inhibition, % at 5.6 µM; 290,000 tested, 0.89% active; AID 1527;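 active = inhibition above the mean of all tested compounds plus 3 SD, cutoff set per screening run, cut at about 7.5% in these data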;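 note: red hydrolysis product quenches plate fluorescence so inhibitors raise well fluorescence; 0% = enzyme with DMSO and 100% = DMSO without enzyme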
IMP-1 inh = blocks Pseudomonas aeruginosa IMP-1 metallo-beta-lactamase. purified IMP-1, nitrocefin hydrolysis, epi-absorbance fluorescence. inhibition, % at 5.6 µM. 290,000 tested, 0.45% active. AID 1556;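 active = inhibition above the mean plus 3 SD of all compounds in the same screening run, cut at about 4.5% in these data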;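 note: 0% = IMP-1 with DMSO and 100% = DMSO wells lacking enzyme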
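System – purified recombinant IMP-1 beta-lactamase · Input – IMP-1 dispensed at 0.2 nM · Timing – 15 min preincubation plus 25 min reaction at 25 °C · Signal – Epi-absorbance fluorescence, 480 nm excitation, 530 nm emission · Measure – percent IMP-1 inhibition derived from blank-referenced optical density · Controls – Enzyme-plus-DMSO low control, enzyme-free DMSO high control · Replication – singlicate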
dFosB act-1 = mouse delta FosB homodimer activation; P13346; purified delta FosB, TAMRA-CDK5 oligo fluorescence polarization; percent of positive-control signal above neutral wells; activation, % at 25 µM; 340,000 tested, 0.99% active;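 active = mean activation above about 17%, with every replicate also reaching it, limit read from the data, passing the limit was not always enough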
Target sequence (P13346 whole entry, looked up): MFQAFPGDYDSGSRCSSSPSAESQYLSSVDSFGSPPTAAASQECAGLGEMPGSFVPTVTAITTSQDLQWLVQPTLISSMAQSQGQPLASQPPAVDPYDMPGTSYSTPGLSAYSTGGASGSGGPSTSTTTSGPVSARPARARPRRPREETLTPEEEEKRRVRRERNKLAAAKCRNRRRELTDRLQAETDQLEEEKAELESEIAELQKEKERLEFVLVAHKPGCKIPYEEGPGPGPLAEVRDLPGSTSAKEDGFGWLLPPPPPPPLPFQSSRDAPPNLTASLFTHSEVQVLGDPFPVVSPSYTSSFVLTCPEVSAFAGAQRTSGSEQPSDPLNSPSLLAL
HTR2A ag = agonists of mouse serotonin 5-HT2A receptor (HTR2A). P35363. CHO-K1 mHTR2A beta-arrestin complementation, luminescence; percent of 30 µM serotonin response. activation, % at 7.6 µM. 360,000 tested, 0.66% active. AID 624169;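 active = activation above a run cutoff, the mean activation of all tested compounds plus 3 SD, cut at about 14% in these data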;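 note: 0% = plate median of compound wells and 100% = 30 µM serotonin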
dFosB act-2 = activators of mouse delta FosB homodimer DNA binding; shares compounds with dFosB act-1; activation, % at 24.9 µM; 2,400 tested, under 10 active; purified delta FosB, TAMRA-CDK5 oligo fluorescence polarization; normalised: neutral wells 0, positive control 100;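 active = highest replicate activation at or above 34% and every replicate reaching that threshold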;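 note: higher polarization means more probe DNA bound by delta FosB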
Active calls of the source: *; . = not tested or not shown. Hits are enriched below; roughly 2.5% of the tested compounds scored in any of these assays.

SMILES	VIM-2 inhibitor	IMP-1 inh	dFosB act-1	HTR2A ag	dFosB act-2
O=C(CCN1C(=O)COc2ccccc21)NCc1ccco1	-0.7	0.8	-6.0	1.0	.
N#Cc1ccccc1CSc1nc(N2CCCCC2)nc(N2CCCCC2)n1	-3.0	-0.9	-9.6	-3.8	.
O=C(NCc1cc(F)ccc1F)C1CCC(=O)N(C2CCCCCC2)C1 (stereo not drawn)	-1.8	-2.6	-9.5	0.6	.
OC[C@@H]1CN(Cc2ccncc2)C[C@H](n2cnc3c(N4CCCC4)ncnc32)O1	.	.	.	3.0	.
COc1ccc2[nH]c(C(=O)O)c(CCC(=O)O)c2c1	-4.8	1.5	3.8	1.9	.
COc1ccc(-n2c(=S)[nH]c3cc(C(=O)Nc4ccc(OC)c(OC)c4)ccc3c2=O)cc1	-4.7	-3.4	126.7*	-0.1	1.1
CN(CC(=O)Nc1ccc(Cl)c(C(F)(F)F)c1)C(=O)/C=C/c1cccs1	.	.	28.5*	-8.0	0.0
COc1cc(OC)cc(C(=O)Nc2ccc(Cn3ccnc3)cc2)c1	4.7	-2.5	-7.5	-4.9	.
Cc1c(C(=O)NNC(=O)Nc2ccc([N+](=O)[O-])cc2)oc2ccccc12	-5.2	-4.8	66.6*	-1.8	1.4
O=c1c(Cc2ccccc2)c(O)ccn1Cc1ccc2c(c1)OCO2	-2.8	-2.1	37.5*	6.1	5.9
COc1cc(/C=N/NC(=O)c2cc(C3CC3)[nH]n2)cc(OC)c1OC	-0.9	-1.2	20.5*	-5.2	-1.3
Cc1cccc(-n2ncc3c(=O)[nH]c(SCC(=O)N4CC(=O)Nc5ccccc54)nc32)c1	.	.	47.0*	8.8	3.6
CC(C)(C)c1ccc(/C=C/C(=O)c2ccc(NC3=NCCCS3)cc2)cc1	-1.2	-3.3	31.0*	-8.2	-1.6
COc1ccc(C(=O)Nc2ccccc2C(=O)NC(Cc2ccc(O)cc2)C(=O)NNC(=O)c2ccc(C)cc2)cc1 (stereo not drawn)	-1.5	-3.1	100.2*	1.5	2.2
C/C(=N/NC(=O)c1cccs1)c1ccc(NC(=O)COc2ccc(Cl)cc2)cc1	-1.5	-0.5	31.8*	3.1	5.4
Cc1ccc(NC(=O)C=NOCC(=O)Nc2cc(C)cc(C)c2)cc1	.	.	25.2*	-4.3	3.6
Cc1ccc2cc(CCNC(=O)CCCc3ccccc3)c(=O)[nH]c2c1C	-3.3	-2.4	-2.1	-4.4	.
CCn1c(=O)c2sccc2n(Cc2ccccc2)c1=O	-0.4	-7.0	-3.5	-4.6	.
O=C(Nc1cnc2ccccn2c1=O)c1ccc(Cl)cc1Cl	-4.4	-2.2	19.1*	-3.3	4.6
Cc1cc(Oc2ccc(=O)n(C)n2)nc(=S)[nH]1	3.3	-2.1	.	.	.
N#Cc1ccccc1/C=N/Nc1nc(-c2ccccc2)c2cc(Cl)ccc2n1	-5.9	-3.6	19.1*	-0.3	0.8
CCc1nc2c(OCc3ccc(F)cc3)cccn2c1N(C)C(=O)CC(C)C	.	.	.	-0.4	.
CN(CC1CCCO1)S(=O)(=O)c1ccc(C(=O)Nc2ccccc2F)cc1 (stereo not drawn)	-1.8	-1.9	4.0	4.2	.
COc1cccc(CNC(=O)CCC(=O)N2Cc3cccc(OC)c3Oc3ncccc32)c1OC	-1.9	-1.0	-4.4	6.3	.
COc1ccc(NC(=O)CCn2c(=S)[nH]c3ccccc3c2=O)cc1OC	-3.0	-3.6	24.3*	-4.4	3.9
SMILES	VIM-2 inhibitor	IMP-1 inh	dFosB act-1	HTR2A ag	dFosB act-2
COc1ccccc1OC(C)C(=O)N1CCN(Cc2ccc3c(c2)OCO3)CC1 (stereo not drawn)	-1.9	-2.4	1.0	-0.5	.
CC(=O)NCc1ccc(C(=O)CSc2nnc(C3CC3)n2C2CC2)cc1	.	.	-0.8	-10.0	.
CN1CCN(C2=C(NS(=O)(=O)c3ccccc3)C(=O)c3ccccc3C2=O)CC1	-4.6	-4.0	1.2	-0.8	.
Fc1ccc(Nc2nc(Oc3ccc4c(c3)OCO4)nc(N3CCOCC3)n2)c(F)c1	1.8	0.4	60.7*	-0.4	-2.7
Cc1ccc(N2CC(=O)Nc3c(oc4nc(-c5ccccc5)cc(C)c34)C2=O)cc1	-4.1	-4.0	23.9*	-2.3	0.8
COC(=O)c1cn(NC(=O)COc2ccc(Cl)cc2)c(=O)c2ccccc12	0.1	-4.1	31.9*	-0.2	6.5
Cc1cc(C)cc(Oc2nc(C(F)(F)F)nc3ccccc23)c1	-2.9	-5.1	2.3	2.6	.
